Here are results for seven compounds from ChEMBL document CHEMBL1158762, “Antineoplastic agents. 534. isolation and structure of sansevistatins 1 and 2 from the African Sansevieria ehrenbergii” (2005).

Converted amounts (≈) assume the structure as drawn. The source made the active and inactive calls. The rule behind the calls is not given here. Some results are limits rather than exact numbers.

Assay [1] relates to Cryptococcus neoformans. In words: Antimicrobial activity against Cryptococcus neoformans ATCC 90112 by broth micro dilution assay. It is filed as functional.
Assay [2] has as its system Candida albicans. In words: Antimicrobial activity against Candida albicans ATCC 90028 by broth micro dilution assay. It is filed as functional.
The test system of assay [3] is Streptococcus pneumoniae. In words: Antimicrobial activity against Streptococcus pneumoniae ATCC 6303 at 64 ug/mL by broth micro dilution assay. In kind it is functional, organism-based.
Assay [4] has as its system Micrococcus luteus. In words: Antimicrobial activity against Micrococcus luteus presque Isle 456 at 64 ug/mL by broth micro dilution assay. It is filed as functional, organism-based.
A further assay relates to Staphylococcus aureus. In words: Antimicrobial activity against Staphylococcus aureus at 64 ug/mL by broth micro dilution assay. It is filed as functional, organism-based.
In the next assay the test system is Enterococcus faecalis. In words: Antimicrobial activity against Enterococcus faecalis at 64 ug/mL by broth micro dilution assay. It is filed as functional, organism-based.
The next assay has as its system Escherichia coli. In words: Antimicrobial activity against Escherichia coli at 64 ug/mL by broth micro dilution assay. In kind it is functional, organism-based.
A further assay deals with Enterobacter cloacae. In words: Antimicrobial activity against Enterobacter cloacae at 64 ug/mL by broth micro dilution assay. In kind it is functional, organism-based.
For assay [5], the system named is Stenotrophomonas maltophilia. In words: Antimicrobial activity against Stenotrophomonas maltophilia at 64 ug/mL by broth micro dilution assay. In kind it is functional, organism-based.
The subject of a further assay is Neisseria gonorrhoeae. In words: Antimicrobial activity against Neisseria gonorrhoeae at 64 ug/mL by broth micro dilution assay. In kind it is functional, organism-based.
A further assay deals with P388. In words: Growth inhibition of mouse P388 cells after 48 hrs. In kind it is functional. Conditions: P388, 48 h, read-out: ED50 (the source's name). Put shortly:
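Murine P388 leukemia cells were preincubated 24 h in Fisher medium with 10% horse serum, then exposed to serial compound dilutions for 48 h. Cells were counted on an electronic particle counter, and ED50 for growth inhibition was calculated from the counts.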

For another assay, the system named is BXPC-3. In words: Growth inhibition of humanBxPC3 cells after 48 hrs. It is filed as functional. Particulars: Homo sapiens, BXPC-3, 48 h. Put shortly:
(§1)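 NCI sulforhodamine B assay. Cells in RPMI1640 with 5% fetal bovine serum were seeded and incubated 24 h, then exposed to serial dilutions for 48 h. Plates were TCA-fixed, SRB-stained and read for optical density. GI50 is the concentration giving 50% reduction in net protein increase, calculated from OD data.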

A further assay deals with MCF7. In words: Growth inhibition of human MCF7 cells after 48 hrs. In kind it is functional. Conditions: MCF7, 48 h. Put shortly: as §1
A further assay deals with SF-268. In words: Growth inhibition of human SF268 cells after 48 hrs. In kind it is functional. Conditions: SF-268, 48 h. Put shortly:
as §1

A further assay deals with NCI-H460. In words: Growth inhibition of human NCI-H460 cells after 48 hrs. In kind it is functional. Conditions: NCI-H460, 48 h. Summed up:
as §1

The next assay concerns KM-20L2. In words: Growth inhibition of human KM20L2 cells after 48 hrs. It is filed as functional. Particulars: KM-20L2, 48 h. Put shortly: as §1
Another assay relates to DU-145. In words: Growth inhibition of human DU145 cells after 48 hrs. In kind it is functional. Conditions: DU-145, 48 h. Summed up: as §1
Assay [6] relates to Streptococcus pneumoniae. In words: Antimicrobial activity against Streptococcus pneumoniae ATCC 6303 by broth micro dilution assay. It is filed as functional.
Assay [7] has as its system Micrococcus luteus. In words: Antimicrobial activity against Micrococcus luteus presque Isle 456 by broth micro dilution assay. In kind it is functional. Summed up:
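NCCLS broth microdilution. Compounds reconstituted in a small volume of sterile DMSO and diluted in the appropriate medium immediately before testing. MIC read as the lowest concentration giving no visible growth (optically clear). Assays repeated on separate days.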

Assay [8] deals with Cryptococcus neoformans. In words: Antimicrobial activity against Cryptococcus neoformans ATCC 90112 at 64 ug/mL by broth micro dilution assay. It is filed as functional, organism-based.
Assay [9] concerns Candida albicans. In words: Antimicrobial activity against Candida albicans ATCC 90028 at 64 ug/mL by broth micro dilution assay. In kind it is functional, organism-based.

On to `C[C@@H]1CC[C@@]2(OC1)O[C@H]1C[C@H]3[C@@H]4CC=C5C[C@@H](O[C@@H]6O[C@H](CO)[C@@H](O[C@@H]7OC[C@@H](O)[C@H](O)[C@H]7O)[C@H](O)[C@H]6O[C@@H]6O[C@@H](C)[C@H](O)[C@@H](O)[C@H]6O)CC[C@]5(C)[C@H]4CC[C@]3(C)[C@H]1[C@@H]2C`, for which the MIC was 2 µg/mL (≈ 2.34 µM) in the assay on Cryptococcus neoformans [1] and 4 µg/mL (≈ 4.68 µM) in the assay with Candida albicans [2]. In addition, the outcome in the assay with Streptococcus pneumoniae [3], in the assay with Micrococcus luteus [4], in the assay with Staphylococcus aureus, in the assay on Enterococcus faecalis, in the assay with Escherichia coli and with Enterobacter cloacae was inactive. In addition, the result (in [5]; in the assay on Neisseria gonorrhoeae) was inactive. The EC50 in the assay on P388 is 2.6 µg/mL (≈ 3.04 µM). Also, the GI50 in the assay on BXPC-3 was 1.7 µg/mL (≈ 1.99 µM); in the assay with MCF7, 1.4 µg/mL (≈ 1.64 µM); with SF-268 it was 1.3 µg/mL (≈ 1.52 µM); in the assay on NCI-H460, 1.2 µg/mL (≈ 1.4 µM); in the assay on KM-20L2, 0.5 µg/mL (≈ 0.585 µM); with DU-145 it was 1.1 µg/mL (≈ 1.29 µM).

Turning to `C=C1CC[C@@]2(OC1)O[C@H]1C[C@H]3[C@@H]4CC=C5C[C@@H](O[C@@H]6O[C@H](CO)[C@@H](O[C@@H]7O[C@@H](C)[C@H](O)[C@@H](O)[C@H]7O)[C@H](O)[C@H]6O[C@@H]6O[C@@H](C)[C@H](O)[C@@H](O)[C@H]6O)CC[C@]5(C)[C@H]4CC[C@]3(C)[C@H]1[C@@H]2C` [SANSEVISTATIN 1], the MIC was 1 µg/mL (≈ 1.15 µM) against Cryptococcus neoformans [1] and 2 µg/mL (≈ 2.31 µM) in the assay with Candida albicans [2]. In addition, the result in the assay with Streptococcus pneumoniae [3], with Micrococcus luteus [4], in the assay on Staphylococcus aureus, with Enterococcus faecalis, in the assay on Escherichia coli and with Enterobacter cloacae was inactive. Moreover, the outcome (in assay [5]; in the assay with Neisseria gonorrhoeae) was inactive. Moreover, the EC50 in the assay on P388 was 1.6 µg/mL (≈ 1.85 µM). Also, the GI50 in the assay with BXPC-3 turned out to be 1.1 µg/mL (≈ 1.27 µM); with MCF7, 1.1 µg/mL (≈ 1.27 µM); in the assay on SF-268 it was 1.3 µg/mL (≈ 1.5 µM); in the assay with NCI-H460, 0.43 µg/mL (≈ 0.496 µM); in the assay with KM-20L2 it was 0.47 µg/mL (≈ 0.542 µM); in the assay with DU-145, 1 µg/mL (≈ 1.15 µM).

Take `C[C@@H]1CC[C@@]2(OC1)O[C@H]1C[C@H]3[C@@H]4[C@H](O)C=C5C[C@@H](O[C@@H]6O[C@H](CO)[C@@H](O)[C@H](O)[C@H]6O[C@@H]6O[C@@H](C)[C@H](O)[C@@H](O)[C@H]6O)CC[C@]5(C)[C@H]4CC[C@]3(C)[C@H]1[C@@H]2C` [SANSEVIERIN A]: the MIC in the assay with Cryptococcus neoformans [1] and in the assay with Candida albicans [2] was 64 µg/mL (≈ 86.6 µM) throughout. For the same compound, the result in the assay with Streptococcus pneumoniae [3], with Micrococcus luteus [4], with Staphylococcus aureus, in the assay with Enterococcus faecalis, in the assay with Escherichia coli and in the assay on Enterobacter cloacae was inactive. Moreover, the result (in [5]; in the assay on Neisseria gonorrhoeae) was inactive. In the assay on P388, the EC50 was > 10 µg/mL. The GI50 with BXPC-3, with MCF7, in the assay on SF-268, in the assay with NCI-H460, in the assay on KM-20L2 and in the assay on DU-145 was > 10 µg/mL in each case.

Turning to `C[C@@H]1CC[C@@]2(OC1)O[C@H]1C[C@H]3[C@@H]4CC=C5C[C@@H](O[C@@H]6O[C@H](CO)[C@@H](O)[C@H](O)[C@H]6O[C@@H]6O[C@@H](C)[C@H](O)[C@@H](O)[C@H]6O)CC[C@]5(C)[C@H]4CC[C@]3(C)[C@H]1[C@@H]2C` [OPHIOPOGONIN C], the MIC against Cryptococcus neoformans [1] was 1 µg/mL (≈ 1.38 µM); in the assay on Candida albicans [2], 2 µg/mL (≈ 2.77 µM); in the assay on Streptococcus pneumoniae [6] it was 16 µg/mL (≈ 22.1 µM). The result (with Micrococcus luteus [4]; in the assay on Staphylococcus aureus; in the assay with Enterococcus faecalis; with Escherichia coli; in the assay on Enterobacter cloacae; in [5]) was inactive. In addition, the outcome in the assay with Neisseria gonorrhoeae was inactive. The EC50 with P388 was found to be 1.5 µg/mL (≈ 2.07 µM). Besides, the GI50 was found to be 1.8 µg/mL (≈ 2.49 µM) in the assay on BXPC-3; 2 µg/mL (≈ 2.77 µM) in the assay with MCF7; 1.8 µg/mL (≈ 2.49 µM) with SF-268; 1.8 µg/mL (≈ 2.49 µM) with NCI-H460; 1.7 µg/mL (≈ 2.35 µM) in the assay with KM-20L2; 1.6 µg/mL (≈ 2.21 µM) with DU-145.

As to `C[C@@H]1CC[C@@]2(OC1)O[C@H]1C[C@H]3[C@@H]4CC=C5C[C@@H](O)CC[C@]5(C)[C@H]4CC[C@]3(C)[C@H]1[C@@H]2C` [DISOGENIN], in the assay on Micrococcus luteus [7], the MIC is 32 µg/mL (≈ 77.2 µM). The outcome in the assay on Cryptococcus neoformans [8], in the assay on Candida albicans [9], in the assay with Streptococcus pneumoniae [3], in the assay on Staphylococcus aureus, with Enterococcus faecalis and with Escherichia coli was inactive. Besides, the result (in the assay on Enterobacter cloacae; in assay [5]; in the assay with Neisseria gonorrhoeae) was inactive. In the assay on P388, the EC50 was 4.3 µg/mL (≈ 10.4 µM). Besides, the GI50 is > 10 µg/mL with BXPC-3; > 10 µg/mL with MCF7; > 10 µg/mL with SF-268; > 10 µg/mL in the assay with NCI-H460; > 10 µg/mL with KM-20L2; 8.5 µg/mL (≈ 20.5 µM) in the assay on DU-145.

Consider `C[C@@H]1CC[C@@]2(OC1)O[C@H]1C[C@H]3[C@@H]4CC=C5C[C@@H](O[C@@H]6O[C@H](CO)[C@@H](O[C@@H]7OC[C@H](O)[C@H](O)[C@H]7O)[C@H](O)[C@H]6O[C@@H]6O[C@@H](C)[C@H](O)[C@@H](O)[C@H]6O)CC[C@]5(C)[C@H]4CC[C@]3(C)[C@H]1[C@@H]2C` [SANSEVISTATIN 2], for which the minimum inhibitory concentration (MIC) in the assay on Cryptococcus neoformans [1] is 1 µg/mL (≈ 1.17 µM); in the assay with Streptococcus pneumoniae [6] it was 32 µg/mL (≈ 37.4 µM). Further, the result in the assay on Candida albicans [9], in the assay with Micrococcus luteus [4], in the assay on Staphylococcus aureus, in the assay with Enterococcus faecalis, in the assay with Escherichia coli and with Enterobacter cloacae was inactive. Besides, the result (in assay [5]; with Neisseria gonorrhoeae) was inactive. Also, the EC50 in the assay on P388 is 1.7 µg/mL (≈ 1.99 µM). The GI50 was 0.93 µg/mL (≈ 1.09 µM) with BXPC-3; 0.62 µg/mL (≈ 0.725 µM) in the assay on MCF7; 0.68 µg/mL (≈ 0.795 µM) in the assay on SF-268; 0.26 µg/mL (≈ 0.304 µM) in the assay with NCI-H460; 0.22 µg/mL (≈ 0.257 µM) with KM-20L2; 0.42 µg/mL (≈ 0.491 µM) with DU-145.

Turning to `C[C@@H]1CC[C@@]2(OC1)O[C@H]1C[C@H]3[C@@H]4CC=C5C[C@@H](O[C@@H]6O[C@H](CO)[C@@H](O[C@@H]7O[C@@H](C)[C@H](O)[C@@H](O)[C@H]7O)[C@H](O)[C@H]6O[C@@H]6O[C@@H](C)[C@H](O)[C@@H](O)[C@H]6O)CC[C@]5(C)[C@H]4CC[C@]3(C)[C@H]1[C@@H]2C` [DIOSCIN], the MIC against Cryptococcus neoformans [1] is 1 µg/mL (≈ 1.15 µM); with Candida albicans [2], 2 µg/mL (≈ 2.3 µM); against Streptococcus pneumoniae [6] it was 32 µg/mL (≈ 36.8 µM); in the assay on Micrococcus luteus [7], 4 µg/mL (≈ 4.6 µM). The result (in the assay on Staphylococcus aureus; in the assay with Enterococcus faecalis; in the assay with Escherichia coli; in the assay on Enterobacter cloacae; in assay [5]; with Neisseria gonorrhoeae) was inactive. Moreover, in the assay with P388, the EC50 amounted to 1.5 µg/mL (≈ 1.73 µM). The GI50 in the assay with BXPC-3 turned out to be 1.1 µg/mL (≈ 1.27 µM); in the assay with MCF7, 1.6 µg/mL (≈ 1.84 µM); in the assay on SF-268, 1.2 µg/mL (≈ 1.38 µM); in the assay with NCI-H460, 1.6 µg/mL (≈ 1.84 µM); with KM-20L2, 1.6 µg/mL (≈ 1.84 µM); in the assay on DU-145, 1.6 µg/mL (≈ 1.84 µM).
